Source: ChEMBL document CHEMBL3774351, “Three stories on Eph kinase inhibitors: From in silico discovery to in vivo validation” (Eur J Med Chem, 2016)
pIC50: −log10 of the molar value. Blank lines part the entries; values can stand above or below the compound they belong to.

What was measured:
Ephrin type-B receptor 4 = biological target: T1, Ephrin type-B receptor 4 (Homo sapiens, UniProt P54760); assay: Inhibition of N-terminal GST-fused His6-tagged human recombinant EphB4
T1 sequence (P54760 whole entry): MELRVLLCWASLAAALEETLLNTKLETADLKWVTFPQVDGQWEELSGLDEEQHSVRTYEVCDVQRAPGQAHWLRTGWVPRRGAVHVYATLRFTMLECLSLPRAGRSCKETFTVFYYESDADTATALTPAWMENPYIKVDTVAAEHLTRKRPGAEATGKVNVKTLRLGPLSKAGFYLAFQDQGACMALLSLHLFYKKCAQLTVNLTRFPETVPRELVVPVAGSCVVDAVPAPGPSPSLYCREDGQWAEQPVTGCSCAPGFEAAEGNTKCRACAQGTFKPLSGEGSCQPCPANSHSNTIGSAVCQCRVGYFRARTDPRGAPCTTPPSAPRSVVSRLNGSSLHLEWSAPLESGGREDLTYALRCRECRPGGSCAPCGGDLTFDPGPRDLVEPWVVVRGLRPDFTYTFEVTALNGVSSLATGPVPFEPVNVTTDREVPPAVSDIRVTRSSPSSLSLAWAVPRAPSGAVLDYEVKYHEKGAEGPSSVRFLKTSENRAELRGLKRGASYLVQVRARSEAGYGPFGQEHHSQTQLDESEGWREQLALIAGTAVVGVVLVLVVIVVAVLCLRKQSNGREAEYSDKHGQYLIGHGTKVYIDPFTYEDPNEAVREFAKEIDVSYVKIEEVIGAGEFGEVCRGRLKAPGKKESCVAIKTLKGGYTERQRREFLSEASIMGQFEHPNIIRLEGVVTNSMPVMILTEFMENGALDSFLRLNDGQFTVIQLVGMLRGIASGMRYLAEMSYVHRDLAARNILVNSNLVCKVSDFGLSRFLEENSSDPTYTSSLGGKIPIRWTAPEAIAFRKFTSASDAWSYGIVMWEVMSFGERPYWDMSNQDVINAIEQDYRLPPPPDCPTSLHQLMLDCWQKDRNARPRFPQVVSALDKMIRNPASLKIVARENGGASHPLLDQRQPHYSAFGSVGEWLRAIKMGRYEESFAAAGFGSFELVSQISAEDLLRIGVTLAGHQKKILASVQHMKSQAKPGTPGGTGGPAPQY
Method in brief: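 EphB4 FRET enzymatic assay measuring inhibition of phosphorylation of a synthetic substrate, with ATP at Km.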

HUVEC [1] = assay: Antiangiogenic activity in HUVEC assessed as reduction in tube length after 15 hrs by matrigel assay; type: functional, cell-based; conditions: Homo sapiens
Method in brief: (§1)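 HUVEC seeded on Matrigel and incubated with compound for 15 h. Tube length, total branching points and total loops quantified against untreated control cells. Dose-response curves used to derive IC50 for each read-out. Measurements done at least in triplicate, SEM shown.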

HUVEC [2] = assay: Antiangiogenic activity in HUVEC assessed as reduction in branching points at 1 uM after 15 hrs by matrigel assay; type: functional; conditions: Homo sapiens
HUVEC [3] = assay: Antiangiogenic activity in HUVEC assessed as reduction in number of loops at 1 uM after 15 hrs by matrigel assay; type: functional; conditions: Homo sapiens
HUVEC [4] = assay: Antiangiogenic activity in HUVEC assessed as reduction in number of loops after 15 hrs by matrigel assay; type: functional, cell-based; conditions: Homo sapiens; method in brief: as §1
HUVEC [5] = assay: Antiangiogenic activity in HUVEC assessed as reduction in branching points after 15 hrs by matrigel assay; type: functional, cell-based; conditions: Homo sapiens; method in brief: as §1
MDA-MB-231 = assay: Antitumor activity against human MDA-MB-231 cells xenografted in nude mouse assessed as tumor growth inhibition at 50 mg/kg, bid administered for 21 days relative to control; type: functional; conditions: MDA-MB-231, 504 h
Method in brief: (§2)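 MDA-MB-231 xenografts in nude mice, treatment started at median tumor volume 108 mm3. Oral gavage of 50 mg/kg twice daily (100 mg/kg/day) for 21 days versus vehicle cohort, 9 animals per cohort. Median tumor volume followed over time. Mean body weight monitored through the treatment period.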

HUVEC [6] = assay: Antiangiogenic activity in HUVEC assessed as inhibition of VEGF-A-induced angiogenic sprouting by spheroid-based sprouting assay; conditions: Homo sapiens
Mus musculus [7] = assay: AUClast in CD-1 (ICR) mouse at 1 mg/kg, iv; type: ADME, organism-based; parameters: dose 1 mg/kg, route intravenous, time 0 - last; conditions: in vivo
Mus musculus [8] = assay: Toxicity in nude mouse xenografted with human MDA-MB-231 cells assessed as reduction in body weight at 50 mg/kg, bid administered for 21 days measured during the treatment period; type: organism-based; parameters: scale not given: the % may be the effect or the level left; conditions: in vivo, 504 h; method in brief: as §2
[9] = Half life in human liver microsomes at 0.1 uM up to 60 mins by HPLC-MS/MS analysis

- pIC50 (Ephrin type-B receptor 4): 6.52
SMILES: COc1cccc(-n2c(N)c(C(N)=O)c3nc4ccccc4nc32)c1

SMILES: COc1ccccc1-n1c(-c2ccc(O)cc2C)cn2c3c(=O)[nH]c(=O)n(C)c3nc12
- pIC50 (HUVEC [1]): 5.77
- inhibition at 1 µM (HUVEC [2]): 87%
- inhibition at 1 µM (HUVEC [3]): 97%
- pIC50 (HUVEC [4]): 7.15
- pIC50 (HUVEC [5]): 6.72

- AUClast (Mus musculus [7]): 39 ng·h/mL
SMILES: Cc1ccc(O)cc1-n1c(N)c(C(N)=O)c2nc3ccccc3nc21
- inhibition in vivo at 50 mg/kg (MDA-MB-231): 80%
- pIC50 (HUVEC [6]): 5.82
- Activity (Mus musculus [8]): <= 16%

- half-life at 1 h, 0.1 µM [9]: > 1 h
SMILES: CC(C)NCC(O)COc1cccc2ccccc12 (stereo unspecified) [PROPRANOLOL]
